From PubChem BioAssay
MEKK3 PB1 HTS – MEKK3-MEK5 PB1 interaction, increase or decrease | bead-based flow cytometry, Alexa488-MEK5 binding to MEKK3; actives lie on both sides; 0 = blocked by unlabeled MEK5, 100 = vehicle | hit rate 1.4% among 290,000 | binding response (% of control), % at 10 µM | Q99759;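 active means binding response more than 3 SD above or below the average of its plate-row segment, actives on both sides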;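 further: Alexa488 bead fluorescence after subtracting the streptavidin-only scavenger bead signal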
Target sequence (Q99759 whole entry, looked up): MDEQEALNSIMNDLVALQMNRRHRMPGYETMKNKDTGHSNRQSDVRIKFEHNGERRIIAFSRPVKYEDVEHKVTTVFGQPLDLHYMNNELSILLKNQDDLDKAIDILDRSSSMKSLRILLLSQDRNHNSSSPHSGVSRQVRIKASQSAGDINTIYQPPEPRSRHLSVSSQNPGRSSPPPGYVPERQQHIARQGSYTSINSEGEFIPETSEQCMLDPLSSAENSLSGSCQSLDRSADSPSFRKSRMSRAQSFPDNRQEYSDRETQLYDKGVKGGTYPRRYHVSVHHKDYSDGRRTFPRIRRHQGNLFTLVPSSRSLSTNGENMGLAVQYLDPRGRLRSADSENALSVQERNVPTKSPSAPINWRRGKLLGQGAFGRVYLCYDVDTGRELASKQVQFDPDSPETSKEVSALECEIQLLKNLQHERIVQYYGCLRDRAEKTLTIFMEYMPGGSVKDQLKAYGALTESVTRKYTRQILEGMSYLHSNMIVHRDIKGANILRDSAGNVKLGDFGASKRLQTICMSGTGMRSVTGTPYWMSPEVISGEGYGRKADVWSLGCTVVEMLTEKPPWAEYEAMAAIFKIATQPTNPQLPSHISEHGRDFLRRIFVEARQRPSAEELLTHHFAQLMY
Arrestin-AP2 inh – human beta-arrestin and AP2 interaction inhibition. FITC-arrestin peptide / GST-AP2 beads, flow cytometry; AP2 beta2 appendage carries R879A mutation. inhibition, % at 10 µM. hit rate 0.31% among 340,000;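 active means inhibition above a set limit, near 3 SD of compounds lacking own fluorescence, cut at about 54% in these data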;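 further: plate controls were DMSO wells for no effect and 5 µM unlabelled arrestin peptide for full effect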
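system = GST-tagged AP2 beta2-adaptin appendage (R879A) on 4 µm glutathione beads | reagent = FITC-labelled arrestin peptide probe, 50 nM final | schedule = compound with beads 12 min RT, then probe 1 h RT | signal = HyperCyt-sampled flow cytometry, FL1 channel, ex 488/em 535 nm | read-out = percent response from loss of bead-bound FITC fluorescence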
MEKK2 WT-MEK5 – raises or lowers MEK5 binding to wildtype human MEKK2 PB1 domain; bead flow cytometry, Alexa488-MEK5 binding to MEKK2 WT; actives lie on both sides; AID 1531; Q9Y2U5; binding response (% of control), % at 10 µM; hit rate 1.1% among 290,000; in the data active means binding response below about 67% or above about 130%
MEKK2 mut-MEK5 – signal of MEK5 binding to mutant human MEKK2 PB1 domain. bead flow cytometry, Alexa488-MEK5 binding to MEKK2 mutant. AID 1530. percent response, % at 10 µM. hit rate 0.35% among 290,000; in the data active means percent response above about 24%, passing the limit was not always enough
MEKK2wt confirm – raises or lowers MEK5 binding to wildtype human MEKK2, retest. binding response (% of control), % at 10 µM. bead flow cytometry, Alexa488-MEK5 binding to MEKK2 WT; actives lie on both sides. shares compounds with MEKK3 PB1 HTS. hit rate 2.4% among 5,900; in the data active means binding response below about 16% or above about 210%; inactive means in between
MEKK2mut confirm – signal of MEK5 binding to mutant human MEKK2, retest. AID 1893. shares compounds with MEKK3 PB1 HTS. bead flow cytometry, Alexa488-MEK5 binding to MEKK2 mutant. hit rate 2% among 5,900. percent response, % at 10 µM; in the data active means percent response mostly above about 71%, no sharp cut-off; inactive means mostly below about 38%;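 further: higher means compound restores mutant binding toward wildtype level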
MEKK3-MEK5 inh – MEKK3-MEK5 PB1 inhibition, single concentration confirmation. shares compounds with MEKK3 PB1 HTS. bead flow cytometry, Alexa488-MEK5 binding to MEKK3; active compounds read low. binding response (% of control), % at 10 µM. hit rate 1.8% among 5,900. AID 1894;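 active means binding response below 72% of control, or above a set upper limit, though filed actives all read lower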;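 further: 100% = DMSO only wells and 0% = binding blocked by excess unlabeled MEK5; lower values mean stronger disruption of MEK5 binding to MEKK3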
The depositor's hits bear a star; nt = not tested or not shown; [ ] = another dose, or the depositor's remark. A selection: hits, their analogues and other compounds. The true share with any hit is near 2.3%.

SMILES	MEKK3 PB1 HTS	Arrestin-AP2 inh	MEKK2 WT-MEK5	MEKK2 mut-MEK5	MEKK2wt confirm	MEKK2mut confirm	MEKK3-MEK5 inh
Cc1ccc(C2=NN(S(=O)(=O)c3ccccc3)C(c3ccco3)C2)cc1 (configuration not stated)	nt	0.8	nt	nt	nt	nt	nt
COc1cc(N)c2ncccc2c1Br	nt	-3.8	nt	nt	nt	nt	nt
O=S(=O)(NCC1COc2ccccc2O1)c1ccc2ccccc2c1 (configuration not stated)	104.0	11.1	104.0	-1.0	nt	nt	nt
CCc1cc(C(=O)N2CCCC(Nc3ccc(F)c(F)c3)C2)n(C)n1 (configuration not stated)	102.0	2.0	101.0	7.0	nt	nt	nt
CCOC(=O)C1=CNS(=O)(=O)NC1CCc1ccccc1 (configuration not stated)	nt	5.7	nt	nt	nt	nt	nt
C#CCOCCOCCOCCNc1nc(N2CCN(C(=O)[C@H]([C@@H](C)CC)n3cc([C@@H](N)CC(C)C)nn3)CC2)nc(N2CCN(C(=O)[C@H]([C@@H](C)CC)n3cc([C@@H](N)CC(C)C)nn3)CC2)n1	116.0	-6.0	223.0*	87.0*	180.0	45.0	104.0
CCCCCc1cc(=O)oc2c(C(CCN(CC)CC)c3ccc(N(C)C)cc3)c(OC)cc(OC)c12 (configuration not stated)	108.0	18.3	166.0*	23.0	185.0	37.0	109.0
Cc1ccc(C2OC34CCCCCC3C(C#N)(C(=N)O4)C2(C#N)C#N)cc1 (configuration not stated)	56.0*[inhibitor]	-1.7	88.0	-2.0	99.0	1.0	103.0
CCOc1ccc(/C=C/c2nc(C#N)c(NCCCOC)o2)cc1	99.0	-3.1	107.0	3.0	nt	nt	nt
CCCCNC(=S)Nc1ccc([N+](=O)[O-])cc1	115.0	-12.0	106.0	-1.0	nt	nt	nt
CCN(CC(=O)NCc1cccs1)C(=O)c1ccc(-c2ccccc2F)o1	nt	-4.4	nt	nt	nt	nt	nt
O=C(NN=Cc1ccccc1)C(Oc1ccccc1)c1ccccc1 (configuration not stated)	nt	19.8	nt	nt	nt	nt	nt
COc1ccc(-n2c(C)cc(/C=C3/SC(=O)N(CC(=O)N4CCOCC4)C3=O)c2C)cc1	97.0	-8.9	101.0	-2.0	nt	nt	nt
Cc1nn(CCOc2ccccc2)c(=O)n1-c1ccc(Cl)cc1	141.0*	-9.4	123.0	4.0	102.0	-1.0	103.0
C#CCOCCOCCOCCNc1nc(N2CCN(C(=O)[C@H]([C@@H](C)CC)n3cc([C@@H](N)CO)nn3)CC2)nc(N2CCN(C(=O)[C@H](Cc3cc4ccccc4[nH]3)n3cc([C@@H](N)C(C)CC)nn3)CC2)n1 (some centres not stated)	107.0	nt	181.0*	56.0*	175.0	87.0*	104.0
NCCNc1ccc([N+](=O)[O-])c(Sc2nc3ccccc3[nH]2)c1	116.0	6.9	115.0	6.0	nt	nt	nt
O=C(O)c1ccccc1NC1CCCCC1NS(=O)(=O)c1ccccc1 (configuration not stated)	98.0	21.0	98.0	4.0	nt	nt	nt
COc1ccc(CNC(=O)C2CCN(S(=O)(=O)c3ccc4c(c3)C(C)(C)C(=O)N4C)CC2)cc1	101.0	2.6	108.0	5.0	nt	nt	nt
CCCCN1C(=O)C(C(=O)OCc2ccccc2)CC2=C1CCCC2=O (configuration not stated)	nt	25.5	nt	nt	nt	nt	nt
Brc1ccc(/C=N/Nc2ccccn2)cc1	127.0	9.1	114.0	0.0	nt	nt	nt
N#Cc1ccccc1CSc1ccccn1	106.0	19.4	108.0	6.0	nt	nt	nt
CCOc1ccccc1CN1C(=O)c2ccccc2C1C(=O)NC(C)CC (configuration not stated)	128.0*	7.8	123.0	5.0	97.0	-7.0	97.0
COc1ccc(C(CNC(=O)c2oc3ccc(Br)cc3c2C)N2CCCCC2)cc1 (configuration not stated)	109.0	-14.2	153.0*	-4.0	156.0	39.0	112.0
COc1ccccc1CNCC(O)(c1ccc(F)cc1)c1ccc(F)cc1	94.0	-2.8	101.0	1.0	nt	nt	nt
CC(=O)Nc1ccc(NC(=O)C(C)Sc2nnc(-c3cccs3)o2)cc1 (configuration not stated)	101.0	-7.9	102.0	-3.0	nt	nt	nt
SMILES	MEKK3 PB1 HTS	Arrestin-AP2 inh	MEKK2 WT-MEK5	MEKK2 mut-MEK5	MEKK2wt confirm	MEKK2mut confirm	MEKK3-MEK5 inh
c1ccc(-n2ncc3c(NCCN4CCCCC4)ncnc32)cc1	104.0	-1.6	113.0	25.0*	122.0	11.0	104.0
CCN(CCCNC(=O)c1cc2c(-c3cccc(OC)c3)nn(C)c2s1)Cc1ccccc1	108.0	-7.9	149.0*	31.0*	166.0	50.0	107.0
COc1cc(CNCc2cccs2)ccc1OCc1cccs1	2.0*[inhibitor]	33.7	-1.0*[inhibitor]	-27.0	122.0	12.0	102.0
COc1ccc(CCNC(=O)CN(C)S(=O)(=O)c2ccc(OC)cc2)cc1	98.0	32.4	97.0	0.0	nt	nt	nt
O=C(COc1ccc2c(c1)CCC2)N1CCN(c2cccc(C(F)(F)F)c2)CC1	98.0	0.1	100.0	-3.0	nt	nt	nt
O=C(Nc1ccc(Cl)cc1)NC1CCCC1Cc1ccco1 (configuration not stated)	109.0	8.2	116.0	5.0	nt	nt	nt
CCOc1ccc(OCC(=O)N(CCC2=CCCCC2)c2c(N)n(Cc3ccccc3)c(=O)[nH]c2=O)cc1	nt	3.7	nt	nt	nt	nt	nt
C=CCn1c(=S)sc2c(=O)[nH]cnc21	133.0*	26.7	128.0	26.0	103.0	8.0	107.0
CCOC(=O)C1=C(C)N(C)C(=O)NC1c1cc2c(cc1[N+](=O)[O-])OCO2 (configuration not stated)	103.0	9.7	101.0	1.0	nt	nt	nt
CCOc1cc(CNC2CCCC2)cc(Cl)c1OCc1ccccc1	105.0	-10.8	141.0*	22.0	115.0	19.0	103.0
CCN(CCNCC(O)COCc1ccc(Cl)cc1)c1cccc(C)c1 (configuration not stated)	112.0	-18.0	159.0*	20.0	128.0	18.0	105.0
CCc1nnc(NC(=O)CSc2ccc(-c3ccccc3OC)nn2)s1	67.0*[inhibitor]	-6.3	83.0	-3.0	97.0	-3.0	100.0
COc1cc(/C=C2\SC(=S)N(N3CCOCC3)C2=O)cc(OC)c1OC	141.0*	11.9	91.0	-1.0	100.0	-1.0	104.0
CCn1ccnc1CNCc1ccc(OCC(O)CN(C)Cc2ccccc2)cc1 (configuration not stated)	102.0	18.4	138.0*	34.0	118.0	23.0	104.0
CN(C)CCCN(C(=O)c1ccc2c(c1)CCCC2)c1nc2ccc(F)cc2s1	138.0*	3.7	142.0*	7.0	150.0	30.0	106.0
O=S(=O)(NCc1ccco1)c1cccc(S(=O)(=O)N2CCOCC2)c1	2.0*[inhibitor]	-8.2	2.0*[inhibitor]	-31.0	97.0	-3.0	97.0
O=C(NC(Cc1c[nH]c2ccccc12)C(=O)Nc1ccc(F)cc1)c1cccs1 (configuration not stated)	128.0*	31.4	106.0	3.0	97.0	-1.0	98.0
Cc1ccc(NC(=O)Cc2nnc(SCC(=O)NC3CCCC3)n2C)cc1C	102.0	-11.5	102.0	3.0	nt	nt	nt
CC1=NNC(=O)C1Cc1ccccc1 (configuration not stated)	nt	-4.1	nt	nt	nt	nt	nt
COc1ccc(NC(=S)N2c3ccccc3CC2C)cc1OC (configuration not stated)	74.0*[inhibitor]	4.0	85.0	-5.0	100.0	-1.0	102.0
Cc1ccc(/C=N/NS(=O)(=O)c2ccc([N+](=O)[O-])cc2)o1	134.0*	13.7	106.0	1.0	107.0	4.0	101.0
O=C(COc1ccc(F)cc1)Nc1ccc2c(c1)OCCO2	94.0	-6.6	101.0	2.0	nt	nt	nt
